Experimental data as given in ChEMBL document CHEMBL1151476, “Genetic and biochemical characterization of CAD-1, a chromosomally encoded new class A penicillinase from Carnobacterium divergens” (Antimicrob Agents Chemother, 2008).
In brackets after ≈: the same amount, converted by molar mass. Activity calls are given as the source filed them. The calls are words filed in the database; no cut-off is given here.

Tests used:
Carnobacterium divergens [1] = assay: Activity of Carnobacterium divergens BM4489 penicillinase Cad-1 assessed as initial rate of hydrolysis by spectrophotometer
Carnobacterium divergens [2] = assay: Ratio of Kcat to Km of Carnobacterium divergens BM4489 penicillinase Cad-1 relative to benzyl-penicillin
Carnobacterium divergens [3] = assay: Ratio of Kcat to Km of Carnobacterium divergens BM4489 penicillinase Cad-1
Carnobacterium divergens [4] = assay: Activity of Carnobacterium divergens BM4489 penicillinase Cad-1 at 1 uM enzyme concentration assessed as initial rate of hydrolysis by spectrophotometer
Escherichia coli [5] = assay: Antimicrobial activity against Escherichia coli BL21 (DE3) harboring pAT514 by E-test; type: functional
Method in brief: (§1)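 MICs read by E-test strips on Mueller-Hinton agar.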

Carnobacterium divergens [6] = assay: Antimicrobial activity against Carnobacterium divergens CIP101029 at 3 McFarland inoculum size by E-test; type: functional
Carnobacterium divergens [7] = assay: Antimicrobial activity against Carnobacterium divergens CIP101029 at 0.5 McFarland inoculum size by E-test; type: functional
Carnobacterium divergens [8] = assay: Antimicrobial activity against Carnobacterium divergens BM4490 expressing beta-lactamase CAD1 at 0.5 McFarland inoculum size by E-test; type: functional, organism-based
Carnobacterium divergens [9] = assay: Antimicrobial activity against Carnobacterium divergens BM4490 expressing beta-lactamase CAD1 at 3 McFarland inoculum size by E-test; type: functional, organism-based; conditions: 3 M
Escherichia coli [10] = assay: Antimicrobial activity against Escherichia coli BL21 (DE3) by E-test; type: functional; method in brief: as §1
Carnobacterium divergens [11] = assay: Antimicrobial activity against Carnobacterium divergens BM4489 expressing beta-lactamase CAD1 at 3 McFarland inoculum size by E-test; type: functional
Carnobacterium divergens [12] = assay: Antimicrobial activity against Carnobacterium divergens BM4489 expressing beta-lactamase CAD1 at 0.5 McFarland inoculum size by E-test; type: functional
[13] = Inhibition of Carnobacterium divergens BM4489 penicillinase Cad-1
Method in brief: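 CAD-1 carried a C-terminal His6 tag and was expressed in E. coli BL21-CodonPlus(DE3)-RIPL from pAT514. It was purified by Ni affinity and Superdex 75 gel filtration. Enzyme was preincubated with varied inhibitor for 30 min at 25°C in 100 mM sodium phosphate pH 7.0, then 100 µM nitrocefin was added. Initial hydrolysis rates were followed spectrophotometrically. IC50 is the inhibitor concentration halving the rate.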

[14] = Ratio of IC50 for beta-lactamase TEM-1 over IC50 for Carnobacterium divergens BM4489 penicillinase Cad-1

SMILES | Km (Carnobacterium divergens [1]) [µM] | kcat (Carnobacterium divergens [1]) [s⁻¹] | kcat/Km (Carnobacterium divergens [2]) | kcat/Km (Carnobacterium divergens [3]) [M⁻¹ s⁻¹] | Activity (Carnobacterium divergens [4]) | MIC (Escherichia coli [5]) [µg/mL] | MIC (Carnobacterium divergens [6]) [µg/mL] | MIC (Carnobacterium divergens [7]) [µg/mL] | MIC (Carnobacterium divergens [8]) | MIC (Carnobacterium divergens [9]) | MIC (Escherichia coli [10]) [µg/mL] | MIC (Carnobacterium divergens [11]) [µg/mL] | MIC (Carnobacterium divergens [12]) [µg/mL] | IC50 [13] [µM] | Ratio IC50 [14]
CC1(C)S[C@@H]2[C@H](NC(=O)C(C(=O)O)c3ccccc3)C(=O)N2[C@H]1C(=O)O (some centres undefined) | 245 | 6 | 0.4 | 24000 | – | – | – | – | – | – | – | – | – | – | –
CO/N=C(\C(=O)N[C@@H]1C(=O)N2C(C(=O)O)=C(COC(N)=O)CS[C@H]12)c1ccco1 | – | – | – | – | inactive | – | – | – | – | – | – | – | – | – | –
CO/N=C(\C(=O)N[C@@H]1C(=O)N2C(C(=O)[O-])=C(C[N+]3(C)CCCC3)CS[C@H]12)c1csc(N)n1 | – | – | – | – | inactive | – | – | – | – | – | – | – | – | – | –
CO[C@@]1(NC(=O)Cc2cccs2)C(=O)N2C(C(=O)O)=C(COC(N)=O)CS[C@@H]21 | – | – | – | – | inactive | – | – | – | – | – | – | – | – | – | –
O=C(Cc1cccs1)N[C@@H]1C(=O)N2C(C(=O)[O-])=C(C[n+]3ccccc3)CS[C@H]12 | 26 | 0.56 | 0.3 | 22000 | – | – | – | – | – | – | – | – | – | – | –
CC1(C)S[C@@H]2[C@H](NC(=O)[C@H](N)c3ccc(O)cc3)C(=O)N2[C@H]1C(=O)O [AMOXICILLIN] | – | – | – | – | – | > 256 | 2 (≈ 5.47 µM) | 0.75 (≈ 2.05 µM) | Active | Active | 1.5 (≈ 4.1 µM) | 16 (≈ 43.8 µM) | 4 (≈ 10.9 µM) | – | –
CC1(C)S[C@@H]2[C@H](NC(=O)[C@H](N)c3ccccc3)C(=O)N2[C@H]1C(=O)O [AMPICILLIN] | 48 | 153 | 48 | 3.19e+06 | – | > 256 | 2 (≈ 5.72 µM) | 1.5 (≈ 4.29 µM) | Active | Active | 0.75 (≈ 2.15 µM) | 24 (≈ 68.7 µM) | 3 (≈ 8.59 µM) | – | –
C[C@H]1[C@H](NC(=O)/C(=N\OC(C)(C)C(=O)O)c2csc(N)n2)C(=O)N1S(=O)(=O)O [AZTREONAM] | – | – | – | – | Active | < 0.016 | > 256 | > 256 | Active | Active | < 0.016 | > 256 | > 256 | – | –
CO/N=C(\C(=O)N[C@@H]1C(=O)N2C(C(=O)O)=C(COC(C)=O)CS[C@H]12)c1csc(N)n1 [CEFOTAXIME] | – | – | – | – | inactive | – | > 256 | > 256 | Active | Active | < 0.016 | > 256 | > 256 | – | –
CC(C)(O/N=C(\C(=O)N[C@@H]1C(=O)N2C(C(=O)[O-])=C(C[n+]3ccccc3)CS[C@H]12)c1csc(N)n1)C(=O)O [CEFTAZIDIME] | – | – | – | – | inactive | 0.047 (≈ 0.086 µM) | > 256 | > 256 | Active | Active | 0.064 (≈ 0.117 µM) | > 256 | > 256 | – | –
O=C(O)[C@H]1/C(=C/CO)O[C@@H]2CC(=O)N21 [CLAVULANIC ACID] | – | – | – | – | – | – | – | – | – | – | – | – | – | 4.7 | 60
C[C@@H](O)[C@H]1C(=O)N2C(C(=O)O)=C(SCCNC=N)C[C@H]12 [IMIPENEM ANHYDROUS] | – | – | – | – | – | 0.19 (≈ 0.635 µM) | 0.19 (≈ 0.635 µM) | 0.19 (≈ 0.635 µM) | Active | Active | 0.25 (≈ 0.835 µM) | 0.19 (≈ 0.635 µM) | 0.19 (≈ 0.635 µM) | – | –
Cc1onc(-c2ccccc2)c1C(=O)N[C@@H]1C(=O)N2[C@@H]1SC(C)(C)[C@@H]2C(=O)O [OXACILLIN] | 21 | 62 | 45 | 2.95e+06 | – | – | 24 (≈ 59.8 µM) | 16 (≈ 39.9 µM) | Active | Active | – | 24 (≈ 59.8 µM) | 24 (≈ 59.8 µM) | – | –
CC1(C)S[C@@H]2[C@H](NC(=O)Cc3ccccc3)C(=O)N2[C@H]1C(=O)O [PENICILLIN G] | 27 | 178 | – | 6.6e+06 | – | > 256 | 6 (≈ 17.9 µM) | 3 (≈ 8.97 µM) | Active | Active | 4 (≈ 12 µM) | 96 (≈ 287 µM) | 12 (≈ 35.9 µM) | – | –
CCN1CCN(C(=O)N[C@@H](C(=O)N[C@@H]2C(=O)N3[C@@H]2SC(C)(C)[C@@H]3C(=O)O)c2ccccc2)C(=O)C1=O [PIPERACILLIN] | 70 | 64 | 14 | 914000 | – | > 256 | 32 (≈ 61.8 µM) | 12 (≈ 23.2 µM) | Active | Active | 0.38 (≈ 0.734 µM) | 128 (≈ 247 µM) | 64 (≈ 124 µM) | – | –
CC1(C)[C@H](C(=O)O)N2C(=O)C[C@H]2S1(=O)=O [SULBACTAM] | – | – | – | – | – | – | – | – | – | – | – | – | – | 43.5 | –
C[C@]1(Cn2ccnn2)[C@H](C(=O)O)N2C(=O)C[C@H]2S1(=O)=O [TAZOBACTAM] | – | – | – | – | – | – | – | – | – | – | – | – | – | 0.27 | –
CC1(C)S[C@@H]2[C@H](NC(=O)[C@H](C(=O)O)c3ccsc3)C(=O)N2[C@H]1C(=O)O [TICARCILLIN] | 106 | 35 | 5 | 330000 | – | > 256 | 24 (≈ 62.4 µM) | 24 (≈ 62.4 µM) | Active | Active | 0.75 (≈ 1.95 µM) | 128 (≈ 333 µM) | 32 (≈ 83.2 µM) | – | –
